# Most compounds without a hit are left out; they make up all but 1.9% or so of the library.
# PLCg1 inh: blocks human PLC-gamma1 enzyme activity; P19174; inhibition, % at 12.2 µM; hit rate 0.84% among 370,000; purified PLC-gamma1, fluorogenic substrate, fluorescence; in the data active means inhibition above about 9.5%
# TbMetRS inhib: blocks T. brucei methionyl-tRNA synthetase activity; purified T. brucei MetRS, ATP depletion, Kinase-Glo luminescence; inhibition, % at 11.9 µM; hit rate 0.4% among 360,000;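 active means inhibition above a per-plate cutoff of the control wells' mean inhibition plus 3 SD, cut at about 5.5% in these data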;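 further: 0% = DMSO wells median and 100% = median of wells with control inhibitor compound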
#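 Material – parasite MetRS enzyme · Medium – HEPES-MgCl2-KCl buffer plus DTT, spermine, BSA, pyrophosphatase · Reagent – ATP, methionine and E. coli bulk tRNA substrates · Times – 15 min enzyme-compound preincubation, 2 h reaction, 10 min detection, 25 °C · Measured by – luminescence of leftover ATP · Evaluation – percent inhibition relative to median high and low control wells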
# sPLA2-III inh: Blocks human group III sPLA2 activity; Q9NZ20; QFRET BODIPY PC-A2 liposome hydrolysis, fluorescence; inhibition, % at 12.2 µM; hit rate 0.56% among 370,000; AID 743126;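 active means inhibition above mean plus 3 SD of compounds lying within the high and low control bounds, cut at about 19% in these data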;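 further: 0% = median of test compound wells and 100% = no enzyme DMSO wells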
# Target sequence (Q9NZ20 whole entry, looked up): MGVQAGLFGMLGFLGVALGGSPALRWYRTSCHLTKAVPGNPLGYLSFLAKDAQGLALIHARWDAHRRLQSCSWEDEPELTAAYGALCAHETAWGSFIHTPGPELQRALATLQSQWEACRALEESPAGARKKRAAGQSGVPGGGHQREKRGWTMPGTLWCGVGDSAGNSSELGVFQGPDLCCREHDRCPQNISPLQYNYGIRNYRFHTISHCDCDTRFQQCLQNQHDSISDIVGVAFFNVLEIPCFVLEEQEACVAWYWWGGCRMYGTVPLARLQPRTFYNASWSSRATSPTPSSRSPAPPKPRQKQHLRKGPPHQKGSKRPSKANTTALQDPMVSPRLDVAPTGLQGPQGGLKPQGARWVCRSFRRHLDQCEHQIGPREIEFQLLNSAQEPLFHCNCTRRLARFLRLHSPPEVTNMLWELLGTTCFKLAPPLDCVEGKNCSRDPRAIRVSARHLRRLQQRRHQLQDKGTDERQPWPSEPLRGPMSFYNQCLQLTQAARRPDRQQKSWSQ
# PLC-beta3 inh: PLC-beta3 (human) inhibition, primary screen. Q01970. Purified PLC-beta3, fluorogenic substrate, fluorescence. inhibition, % at 12.2 µM. hit rate 0.18% among 370,000;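 further: 0% = median of compound wells on plate and 100% = full blocker control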
# PLCg1 ctr: PLC-gamma1 inhibition, counter-screen for PLC-beta3 hits; shares compounds with PLCg1 inh; purified PLC-gamma1, fluorogenic substrate, fluorescence; inhibition, % at 12.3 µM; hit rate 3.1% among 3,300; AID 743258; in the data active means inhibition above about 9.5%
# PLCb3 confirm: human PLC-beta3 inhibition, confirmation; shares compounds with PLCg1 inh; purified PLC-beta3, fluorogenic substrate fluorescence; inhibition, % at 12.3 µM; hit rate 1% among 3,300; AID 743261
# Active calls of the source: *; i = inactive; · = not tested or not shown. Unless noted, no stated cut-off is given here; in the data, active means inhibition above about 11%; inactive means the rest.
SMILES,PLCg1 inh,TbMetRS inhib,sPLA2-III inh,PLC-beta3 inh,PLCg1 ctr,PLCb3 confirm
O=C(Nc1nc2ncccn2c1-c1ccc(F)cc1)C1CC1,i,·,12.1,i,·,·
O=C(O)CCC(=O)N1CCc2cc(S(=O)(=O)N(CCc3ccccc3)Cc3ccccc3)ccc21,10.2*,-0.9,-39.0,4.0,-2.8,-6.3
CCN=C1S/C(=C/c2cc(C)n(-c3ccc(Cl)cc3F)c2C)C(=O)N1CC,-4.6,·,1.5,-11.6,·,·
Cc1cccc(NC(=O)c2ccc3c(c2)OCCO3)c1,6.1,-0.4,8.6,-9.7,·,·
CCC(=O)N1CCCC1(C)C(=O)Nc1ccc2scnc2c1 (stereo not given),12.4*,-0.3,5.4,7.8,-1.6,-13.7
CC(C)CCNC(=O)Cn1c(=O)oc2cc(S(=O)(=O)N3CCc4ccccc43)ccc21,3.7,0.3,-3.5,11.8*,-4.3,-0.9
CCN(CC)c1ccc(C=NNC(=O)Cc2cc(=O)[nH][nH]2)c(O)c1,-40.8,·,-0.5,-59.4,·,·
Cc1ccc(CNCC(O)(c2ccccc2)c2ccccc2)cc1,10.2*,-0.5,-4.9,1.1,1.6,0.8
COC(=O)[C@]12C[C@H](CC(=O)N3CCSCC3)C(=O)N(Cc3ccc(Cl)cc3Cl)C1=C[C@H](C(C)C)O[C@@H]2C1CC1,-2.6,·,4.2,-1.2,·,·
O=C1CN(C(=O)c2ccccc2[N+](=O)[O-])C(c2ccccc2)c2cc(Br)ccc2N1 (stereo not given),9.7*,-0.6,2.7,-5.0,-2.7,-8.6
CCOc1ccc(-c2csc3ncn(-c4ccc(OC)cc4)c(=O)c23)cc1,10.5*,-1.0,12.7,-4.5,-16.2,-12.3
COC(=O)[C@@H]1CC[C@@](C)(c2ccc(OC)cc2)C1(C)C,14.1*,0.4,17.4,8.4,-5.9,-2.3
COC(=O)c1cccc(NC(=S)Nc2cc(Cl)ccc2OC)c1,-6.5,-0.3,3.8,-12.5,·,·
CCn1c(-c2ccc3[nH]c(C)c(C)c3c2)n[nH]c1=S,-4.3,0.2,13.0,-9.6,·,·
O=C(O)c1ccccc1C(=O)Nc1ccc(S(=O)(=O)N2CCCC2)cc1,10.5*,-1.5,11.6,5.1,-3.3,2.2
CCOC(=O)C1CCCN(C(=O)c2cccc(S(=O)(=O)N(Cc3ccccc3)c3ccccc3OC)c2)C1 (stereo not given),9.7*,-0.3,-7.8,1.9,-5.8,-2.6
C=CCN1[C@H](CO)[C@H](c2ccc(Br)cc2)[C@@H]1C#N,4.3,·,9.2,-0.1,·,·
Cc1ccc(S(=O)(=O)N2O[C@@H](c3ccccc3)C[C@H]2CON2C(C)(C)CCCC2(C)C)cc1,11.4*,·,10.5,12.6*,-0.4,-5.4
CCn1c(C)c2c([n+]1CC)CC(C)(C)CC2=O,0.7,-0.3,4.2,76.5*,-4.1,-1.0
COCC(=O)NCCc1nc2ccccc2[nH]1,-2.1,-0.5,-0.5,0.4,·,·
COC(=O)C1=C(C)N(C)C(=NCc2cccc(C(F)(F)F)c2)NC1c1cccc(F)c1 (stereo not given),1.0,·,-9.7,-1.1,·,·
O=C1CCN(Cc2ccc(O)cc2)CCN1[C@H](CO)c1ccccc1,9.7*,-1.1,0.0,3.8,-1.9,-0.9
NS(=O)(=O)c1ccc(N/N=C/c2ccc(O)c(O)c2O)c([N+](=O)[O-])c1,11.6*,1.8,13.8,2.4,4.9,2.9
O=C(Cc1ccc(-c2ccccc2)cc1)NCCN1CCOCC1,3.3,-0.4,3.4,-0.1,·,·
CCCCCCCCN1C(=O)[C@@H](CC(=O)NCCCOC)C[C@@]2(C(=O)OC)C1=C[C@H](C(C)C)O[C@@H]2C1CC1,4.7,·,-6.9,3.2,·,·
SMILES,PLCg1 inh,TbMetRS inhib,sPLA2-III inh,PLC-beta3 inh,PLCg1 ctr,PLCb3 confirm
CCOC(=O)c1c(C)[nH]c(C)c1S(=O)(=O)NCCc1sccc1C,9.9*,0.1,-3.6,-4.1,-1.0,-2.2
COC1OC2COC(c3ccccc3)OC2C(NC(C)=O)C1OC(C)=O (stereo not given),10.2*,0.0,2.5,13.6*,1.2,4.1
COc1ccc(-c2nnc(SCC(=O)Nc3ccccc3)n2C)cc1,13.2*,-0.1,-0.6,1.9,-6.6,-2.8
COP(=O)(O)C(Cc1ccccc1)NC(=O)OCc1ccccc1 (stereo not given),1.6,·,3.8,0.4,·,·
O=[N+]([O-])c1ccccc1S(=O)(=O)N1CCc2ccccc2C1,1.9,-0.5,1.9,12.4*,-6.0,-2.4
Cc1ccsc1C(=O)OCc1nc2ccsc2c(=O)[nH]1,1.3,-0.2,1.5,-5.5,·,·
CCCC(CCC)C(=O)Oc1cc(C)[nH]c(=O)c1[N+](=O)[O-],3.3,-0.1,-1.2,0.8,·,·
C#CCN(C[C@@H]1[C@@H](OC(=O)NC2CCCC2)[C@@H](OC(=O)NC2CCCC2)CN(C(=O)OC(C)C)N1C(=O)OC(C)C)S(=O)(=O)c1ccc(C)cc1,11.4*,-1.1,-18.7,0.5,-6.1,-6.6
O=C(Nc1ccncc1)c1ccc2c(c1)C(=O)N(CC1CCCO1)C2=O (stereo not given),11.4*,0.2,-1.2,4.5,-3.0,1.1
COC(=O)c1cccc(NC(=O)C(C)N2C(=O)c3ccccc3C2=O)c1 (stereo not given),10.0*,0.2,-9.0,6.3,-3.1,0.8
CC(NS(C)(=O)=O)C(c1cccs1)N1CCN(C)CC1 (stereo not given),10.8*,-0.7,3.7,3.2,-4.4,0.3
CCOC(=O)[C@@]12CCCC3=C1N(CCC3)C(=O)[C@H]2CC(=O)N1CCCCC1,-0.1,·,0.9,-0.8,·,·
Cc1nc(SCC(O)CCl)c([N+](=O)[O-])[nH]1 (stereo not given),10.7*,-0.4,10.4,12.6*,0.3,1.9
O=C(OCC(=O)C12CC3CC(CC(C3)C1)C2)c1ccc(O)cc1O,10.1*,0.1,-31.6,3.5,2.0,2.7
O=C(CSc1nnc(-c2ccccn2)n1Cc1ccco1)Nc1ccc(Oc2ccccc2)cc1,10.7*,·,-14.2,2.6,-4.7,-1.5
CC(C)C[C@@H](CO)N1CCN(C)CCC1=O,14.4*,-0.2,15.6,5.3,-6.4,-1.5
O=C1NC(=O)C(=Cc2ccccc2)N1,7.5,-0.3,19.1,11.5*,0.0,3.7
COC(=O)C1=C(C)N(Cc2ccccc2C(F)(F)F)C(=NCC2CC2)NC1CCc1ccccc1 (stereo not given),-0.6,·,-12.5,-1.2,·,·
COC(=O)[C@]12C[C@H](CC(=O)NCc3ccc(C)o3)C(=O)N(Cc3cccc4ccccc34)C1=C[C@H](C(C)C)O[C@@H]2C1CC1,5.5,·,0.4,1.4,·,·
O=S1(=O)c2ccc(Br)cc2OC[C@@H](Cc2ccccc2)N1Cc1cn(Cc2ccccc2)nn1,3.1,·,10.2,-0.5,·,·
Cc1cccc(N(C(=O)CCC(=O)Nc2cc(C)on2)C(C(=O)NC2CCCC2)c2ccncc2)c1 (stereo not given),-0.8,-0.3,7.9,0.7,·,·
CCC(C)c1ccccc1NS(=O)(=O)c1cnn(CC)c1 (stereo not given),9.8*,-0.6,2.5,3.9,-1.9,1.1
CCOC(=O)[C@@H]1CCNC[C@@H]1c1ccccc1,0.6,-1.0,-3.0,-0.5,·,·
Cn1cnnc1SCNC(=O)C(F)(F)F,5.8,0.3,6.8,12.4*,-8.2,-3.5

# Compound activity (PubChem BioAssay)
